Measured values from PMC6976987 (Molecular Genetics and Metabolism Reports, 2020).

Tests used:
[1] = Safety assessments; format: in vivo, human
In short: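 Open-label study in healthy adults. Safety was monitored after a single dose (Day 1), during multiple doses alone (Days 2–8), and during co-dosing (Days 9–15 with the CYP3A/P-gp inhibitor; Days 9–18 with the CYP2D6 inhibitor). Measures: treatment-emergent AEs, clinical labs, vital signs, physical exams, 12-lead ECG, 12 h continuous telemetry. An AE counted as treatment-related if possibly, probably or definitely related to study drug.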

[2] = test system: glucosylceramide synthase; conditions: read-out: in vitro IC50; inhibitor of glucosylceramide synthase; cited from earlier work
[3] = Eliglustat alone, pharmacokinetics across all three studies; format: in vivo, human
In short: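 Test compound given orally to healthy adults as a single dose, then BID. Terminal half-life comes from single-dose plasma profiles by non-compartmental analysis. Plasma was protein-precipitated with acetonitrile containing a 13C internal standard, solid-phase extracted and measured by LC-MS/MS. Steady state was judged by graphical examination of pre-dose (trough) concentrations during repeated dosing.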

[4] = Rifampin drug interaction study: eliglustat pharmacokinetics in healthy adults; format: in vivo, human; conditions: for increase in eliglustat AUC: single infusion of rifampin 600 mg with single oral dose of eliglustat 127 mg; for Ratio (%) of geometric least squares mean, AUC0-t / AUC: 0 to 12 h; for Tmax: median (minimum, maximum); for AUC: AUC0-τ
[5] = concomitant dosing of eliglustat with paroxetine
[6] = concomitant dosing of eliglustat with paroxetine, Days 9 to 18, N = 35
[7] = multiple-dose eliglustat alone, Days 2 to 8, N = 36
[8] = paroxetine study (N = 36), whole study
[9] = CYP2D6 PMs, eliglustat 84 mg BID with oral rifampin 600 mg QD
[10] = CYP2D6 PMs, multiple dose Day 6, test 600 mg rifampin oral QD + 84 mg eliglustat oral BID (N = 6) vs reference 84 mg eliglustat oral BID alone (N = 6)
[11] = CYP2D6 non-PMs, eliglustat 127 mg BID with oral rifampin 600 mg QD
[12] = CYP2D6 non-PMs, multiple dose Day 6, test 600 mg rifampin oral QD + 127 mg eliglustat oral BID (N = 18) vs reference 127 mg eliglustat oral BID alone (N = 19)
[13] = human, plasma, oral, 84 mg, CYP2D6 PMs, eliglustat 84 mg BID, monotherapy period Days 2 to 6, mean (SD)
[14] = human, plasma, oral, 127 mg, CYP2D6 non-PMs (N = 19), eliglustat 127 mg BID, monotherapy period Days 2 to 6, mean (SD)
[15] = human, plasma, oral, 127 mg, IMs/EMs only (N = 14), eliglustat 127 mg BID, monotherapy period Days 2 to 6, mean (SD)
[16] = human, plasma, po, CYP2D6 PMs, eliglustat 84 mg BID + rifampin 600 mg oral QD, concomitant period Days 2 to 6, mean (SD)
[17] = human, plasma, po, CYP2D6 non-PMs (N = 18), eliglustat 127 mg BID + rifampin 600 mg oral QD, concomitant period Days 2 to 6, mean (SD)
[18] = human, plasma, po, IMs/EMs only (N = 13), eliglustat 127 mg BID + rifampin 600 mg oral QD, concomitant period Days 2 to 6, mean (SD)

half-life ([3]; human, plasma, oral): 4.2 to 5.11 h | time to steady-state ([3]; repeated doses of eliglustat, graphical examination of Ctrough values): approximately 4 days | increase in eliglustat AUC ([4]; CYP2D6 EMs): 24% | reduction of eliglustat AUC0-τ compared with eliglustat alone [4, 9]: > 95% | reduction of eliglustat Cmax compared with eliglustat alone [4, 9]: > 95% | Ratio (%) of geometric least squares mean, Cmax [4, 10]: 0.05% | Ratio (%) of geometric least squares mean, AUC0-t [4, 10]: 0.04% | effect on mean eliglustat exposure ([4]; CYP2D6 PMs, single 30-min infusion of rifampin 600 mg with single oral dose of eliglustat 84 mg): no effect | Ratio (%) of geometric least squares mean, AUC0-∞ ([4]; CYP2D6 PMs, single dose Day 1, test 600 mg rifampin IV + 84 mg eliglustat oral (N = 6) vs reference 84 mg eliglustat oral (N = 5)): 0.95% | Ratio (%) of geometric least squares mean, Cmax ([4]; CYP2D6 PMs, single dose Day 1, test 600 mg rifampin IV + 84 mg eliglustat oral (N = 6) vs reference 84 mg eliglustat oral (N = 6)): 0.97% | reduction of eliglustat AUC0-τ (exposure) compared with eliglustat alone [4, 11]: > 85% | reduction of eliglustat Cmax compared with eliglustat alone [4, 11]: > 85% | Ratio (%) of geometric least squares mean, Cmax [4, 12]: 0.16% | Ratio (%) of geometric least squares mean, AUC0-t [4, 12]: 0.15% | Ratio (%) of geometric least squares mean, AUC0-∞ ([4]; CYP2D6 non-PMs, single dose Day 1, test 600 mg rifampin IV + 127 mg eliglustat oral (N = 17) vs reference 127 mg eliglustat oral alone (N = 19)): 1.19% | Ratio (%) of geometric least squares mean, Cmax ([4]; CYP2D6 non-PMs, single dose Day 1, test 600 mg rifampin IV + 127 mg eliglustat oral (N = 19) vs reference 127 mg eliglustat oral alone (N = 19)): 1.19% | increase in eliglustat AUC ([4]; URMs): 11% | Cmax ([4]; human, plasma, iv, CYP2D6 non-PMs (N = 19), eliglustat 127 mg single dose + rifampin 600 mg IV single dose, concomitant period Day 1, mean (SD)): 17.9 ng/mL | half-life ([4]; human, plasma, iv, t1/2z, CYP2D6 PMs, eliglustat 84 mg single dose + rifampin 600 mg IV single dose, concomitant period Day 1, mean (SD)): 6.9 h | Tmax ([4]; human, plasma, iv, CYP2D6 PMs, eliglustat 84 mg single dose + rifampin 600 mg IV single dose, concomitant period Day 1): 4 h | Tmax ([4]; human, plasma, iv, CYP2D6 non-PMs (N = 19), eliglustat 127 mg single dose + rifampin 600 mg IV single dose, concomitant period Day 1): 3 h | AUC [4, 13]: 922 ng·h/mL | Cmax [4, 13]: 113 ng/mL | Tmax ([4]; human, plasma, oral, 84 mg, CYP2D6 PMs, eliglustat 84 mg BID, monotherapy period Days 2 to 6): 3 h | AUC [4, 14]: 295 ng·h/mL | AUC [4, 15]: 378 ng·h/mL | Cmax [4, 14]: 42.8 ng/mL | Cmax [4, 15]: 54.7 ng/mL | Tmax ([4]; human, plasma, oral, 127 mg, CYP2D6 non-PMs (N = 19), eliglustat 127 mg BID, monotherapy period Days 2 to 6): 2 h | AUC [4, 16]: 38 ng·h/mL | AUC [4, 17]: 29.3 ng·h/mL | AUC [4, 18]: 31 ng·h/mL | Cmax [4, 16]: 5.7 ng/mL | Cmax [4, 17]: 4.67 ng/mL | Cmax [4, 18]: 4.89 ng/mL | Tmax ([4]; human, plasma, po, CYP2D6 PMs, eliglustat 84 mg BID + rifampin 600 mg oral QD, concomitant period Days 2 to 6): 2.5 h | Tmax ([4]; human, plasma, po, CYP2D6 non-PMs (N = 18), eliglustat 127 mg BID + rifampin 600 mg oral QD, concomitant period Days 2 to 6): 1.5 h | changes in eliglustat exposure ([4]; in the presence of a single IV infusion of rifampin, called negligible): < 19%
Compound: CCCCCCCC(=O)N[C@H](CN1CCCC1)[C@H](O)c1ccc2c(c1)OCCO2 [eliglustat]
tolerability ([1]; administered alone and with paroxetine): well tolerated | subjects with application site dermatitis [1, 5]: 31.4% | subjects with moderate treatment-related headache [1, 5]: 11.4% | number of AEs [1, 6]: 194 events | subjects with AEs [1, 6]: 91.4% | subjects reporting AEs related to eliglustat ([1]; concomitant dosing with paroxetine, N = 35): 65.7% | subjects reporting AEs possibly related to both eliglustat and paroxetine ([1]; concomitant dosing, N = 35): 65.7% | subjects reporting treatment-related AEs ([1]; following a single dose of eliglustat, Day 1, N = 36): 5.6% | subjects with moderate gastritis ([1]; following multiple-dose eliglustat): 5.6% | subjects who discontinued treatment due to AEs ([1]; gastritis (eliglustat alone), dizziness and nausea, nausea and panic attack (concomitant dosing)): 8.3% | subjects with moderate treatment-related headache ([1]; multiple-dose eliglustat): 2.8% | number of AEs [1, 7]: 31 events | subjects with AEs [1, 7]: 41.7% | subjects reporting treatment-related AEs ([1]; multiple-dose eliglustat, Days 2 to 8, N = 36): 27.8% | Any adverse event (AE), number of events [1, 8]: 233 N | Any adverse event (AE), number of subjects [1, 8]: 33 (91.7%) N (%) | Any treatment-related AE, number of events [1, 8]: 155 N | Any treatment-related AE, number of subjects [1, 8]: 26 (72.2%) N (%) | Discontinuations due to AE, number of events [1, 8]: 5 N | Discontinuations due to AE, number of subjects [1, 8]: 3 (8.3%) N (%) | Serious AEs, number of events [1, 8]: 0 N | Serious AEs, number of subjects [1, 8]: 0 (0.0%) N (%) | Severe AEs, number of events [1, 8]: 0 N | Severe AEs, number of subjects [1, 8]: 0 (0.0%) N (%) | IC50 [2]: 0.024 µM
